Measured values taken from paper PMC9305408 (Chemmedchem, 2022).
Converted amounts (≈) assume the structure as drawn.

Tests used:
Format in all cases: cell-based
[1] = system: Escherichia coli ATCC 25922; experiment: MIC, broth microdilution; details: ATCC25922, 24 h, read-out: minimum inhibitory concentration (MIC)
In short: (§1)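 Run by broth microdilution in Mueller-Hinton broth. A 10 mg/mL test sample was added to the first well and serially diluted 1:2 across 12 wells. Bacteria were added to about 10⁶ CFU/mL final, and plates were incubated at 37 °C for 24 h. Resazurin was then added for 2 h at 37 °C, and reduction from blue to pink scored growth. MIC was determined in triplicate.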

Aspergillus niger [2] = experiment: MIC, broth microdilution; details: 48 h, read-out: minimum inhibitory concentration (MIC)
In short: (§2)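 Twofold serial dilutions of test compound in Mueller-Hinton broth were run across 12 wells, starting from 10 mg/mL in the first well. Fungal suspension was added at about 10⁶ CFU/mL final, then plates were incubated at 28 °C for 48 h. Resazurin was added for 2 h at 37 °C, with blue-to-pink reduction scored as growth. MIC was determined in triplicate.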

[3] = system: Bacillus subtilis ATCC 3366; experiment: MIC, broth microdilution; details: ATCC3366, 24 h, read-out: minimum inhibitory concentration (MIC)
In short: as §1

[4] = system: Pseudomonas aeruginosa ATCC 27853; experiment: MIC, broth microdilution; details: ATCC27853, 24 h, read-out: minimum inhibitory concentration (MIC)
In short: as §1

[5] = system: Staphylococcus aureus ATCC 29213; experiment: MIC, broth microdilution; details: ATCC29213, 24 h, read-out: minimum inhibitory concentration (MIC)
In short: as §1

Candida albicans [6] = experiment: MIC, broth microdilution; details: 48 h, read-out: minimum inhibitory concentration (MIC)
In short: as §2

Aspergillus niger [7] = experiment: Agar disc diffusion; details: 6 mm discs, 6 μl of 10 mg/mL
Candida albicans [8] = experiment: Agar disc diffusion; details: 6 mm discs, 6 μl of 10 mg/mL
[9] = system: Bacillus subtilis ATCC 3366; experiment: Agar disc diffusion; details: ATCC3366, read-out: diameter of the inhibition zone
In short: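 Agar plates (30 ml medium) were each spread with 100 μl fresh culture of one organism. Sterile 6 mm paper discs were loaded with 6 μl of 10 mg/mL test sample. Plates were sealed against evaporation and incubated at 37 °C for 24 h. Inhibition zone diameter was measured in mm, averaged over three independent determinations.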

MIC [1] [mg/L]	MIC (Aspergillus niger [2]) [mg/L]	MIC [3] [mg/L]	MIC [4] [mg/L]	MIC [5] [mg/L]	MIC (Candida albicans [6]) [mg/L]	Structure (SMILES)	diameter of the inhibition zone (Aspergillus niger [7])	diameter of the inhibition zone (Candida albicans [8])	zone of inhibition at 10000 µg/mL [9] [mm]
620 (≈ 1990 µM)	10000 (≈ 32000 µM)	5000 (≈ 16000 µM)	620 (≈ 1990 µM)	2500 (≈ 8000 µM)		C#CCn1c(=O)cc(C(=O)N[C@@H](C)C(=O)OC)c2ccccc21 [Compound 2 a, Methyl (S)‐2‐[2‐oxo‐1‐(prop‐2‐yn‐1‐yl)‐1,2‐dihydroquinoline‐4‐carbox amido]propanoate]			
620 (≈ 1580 µM)		2500 (≈ 6390 µM)	2500 (≈ 6390 µM)	2500 (≈ 6390 µM)	10000 (≈ 25600 µM)	C#CCn1c(=O)cc(C(=O)N[C@@H](C)C(=O)OC)c2cc(Br)ccc21 [Compound 2 b, Methyl (S)‐6‐bromo‐2‐[2‐oxo‐1‐(prop‐2‐yn‐1‐yl)‐1,2‐dihydroquinoline‐4‐carboxamido]propanoate]			
78 (≈ 183 µM)		310 (≈ 729 µM)	2500 (≈ 5880 µM)	1250 (≈ 2940 µM)		CCCCCn1cc(Cn2c(=O)cc(C(=O)N[C@@H](C)C(=O)OC)c3ccccc32)nn1 [Compound 3a1, Methyl (S)‐2‐{2‐oxo‐1‐[(1‐pentyl‐1H‐1,2,3‐triazol‐4‐yl)methyl]‐1,2‐dihydroquinoline‐4‐carboxamido}propanoate]	did not show any antifungal activity	did not show any antifungal activity	
310 (≈ 696 µM)		2500 (≈ 5610 µM)	2500 (≈ 5610 µM)	2500 (≈ 5610 µM)	10000 (≈ 22400 µM)	COC(=O)[C@H](C)NC(=O)c1cc(=O)n(Cc2cn(Cc3ccccc3)nn2)c2ccccc12 [Compound 3a2, Methyl (S)‐2‐{2‐oxo‐1‐[(1‐benzyl‐1H‐1,2,3‐triazol‐4‐yl)methyl]‐1,2‐dihydroquinoline‐4‐carboxamido}propanoate]			
39 (≈ 84.9 µM)		2500 (≈ 5440 µM)	1250 (≈ 2720 µM)	1250 (≈ 2720 µM)	10000 (≈ 21800 µM)	COC(=O)[C@H](C)NC(=O)c1cc(=O)n(Cc2cn(Cc3ccccc3C)nn2)c2ccccc12 [Compound 3a3, Methyl (S)‐2‐{2‐oxo‐1‐[(1‐(2‐methylbenzyl)‐1H‐1,2,3‐triazol‐4‐yl)methyl]‐1,2‐dihydroquinoline‐4‐carboxamido}propanoate]			
2500 (≈ 4770 µM)		78 (≈ 149 µM)	2500 (≈ 4770 µM)	310 (≈ 591 µM)		COC(=O)[C@H](C)NC(=O)c1cc(=O)n(Cc2cn(Cc3ccccc3Br)nn2)c2ccccc12 [Compound 3a4, Methyl (S)‐2‐{2‐oxo‐1‐[(1‐(2‐bromobenzyl)‐1H‐1,2,3‐triazol‐4‐yl)methyl]‐1,2‐dihydroquinoline‐4‐carboxamido}propanoate]	did not show any antifungal activity	did not show any antifungal activity	18
19.5 (≈ 35.7 µM)	10000 (≈ 18300 µM)	310 (≈ 567 µM)	78 (≈ 143 µM)	39 (≈ 71.4 µM)	5000 (≈ 9150 µM)	COC(=O)C(NC(=O)c1ccccc1)n1cc(Cn2c(=O)cc(C(=O)N[C@@H](C)C(=O)OC)c3ccccc32)nn1 (stereo partly drawn) [Compound 3a5, Methyl (S)‐2‐{2‐oxo‐1‐[(1‐(1‐benzamido‐2‐methoxy‐2‐oxoethyl)‐1H‐1,2,3‐triazol‐4‐yl)methyl]‐1,2‐dihydroquinoline‐4‐carboxamido}propanoate]			
620 (≈ 1150 µM)		310 (≈ 576 µM)	620 (≈ 1150 µM)	2500 (≈ 4640 µM)		COC(=O)[C@H](C)NC(=O)c1cc(=O)n(Cc2cn(Cc3ccccc3C)nn2)c2ccc(Br)cc12 [Compound 3b3, Methyl (S)‐6‐bromo‐2‐{2‐oxo‐1‐[(1‐(2‐methylbenzyl)‐1H‐1,2,3‐triazol‐4‐yl)methyl]‐1,2‐dihydroquinoline‐4‐carboxamido}propanoate]	did not show any antifungal activity	did not show any antifungal activity	
310 (≈ 514 µM)		9.75 (≈ 16.2 µM)	1250 (≈ 2070 µM)	2500 (≈ 4140 µM)		COC(=O)[C@H](C)NC(=O)c1cc(=O)n(Cc2cn(Cc3ccccc3Br)nn2)c2ccc(Br)cc12 [Compound 3b4, Methyl (S)‐6‐bromo‐2‐{2‐oxo‐1‐[(1‐(2‐bromobenzyl)‐1H‐1,2,3‐triazol‐4‐yl)methyl]‐1,2‐dihydroquinoline‐4‐carboxamido}propanoate]	did not show any antifungal activity	did not show any antifungal activity	
